Compound activity (PubChem)
CHT inh: inhibits the human high affinity choline transporter | 0.86% of 310,000 active | CHT-expressing cells, membrane potential dye, choline response; hits give low values | Q9GZV3 | B-score at 10 µM;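 active means B-score over 3 SD under the library average, and starting fluorescence ratio not unusually high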;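 further: choline stimulus applied at its EC90 after an EC20 pre-addition; B-score computed on integrated fluorescence ratio after choline addition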
T cell modulator: modulates CD8 T cell binding to vesicles. 2C CD8+ T cell-vesicle binding, flow cytometry; hits give low values. response (vesicle binding), % at 7 µM. 0.068% of 330,000 active;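 active means response, share of CD8 T cells binding vesicles, and their 90th percentile fluorescence all below set limits, cut at about 80% in these data, passing the limit was not always enough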;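 further: values below 100% mean blocked vesicle binding to the CD8+ T cells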
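Read-out – percent CD8+ FL2 mean versus row control · System – murine 2C transgenic CD8+ T lymphocytes · Times – 1.5 h cell–vesicle binding at 37 °C, then 20 min icy labelling · Control set – naked vesicles low, QL9 vesicles with vehicle high · Detection – cytometric PE anti-B7-1 and Alexa647 anti-CD8 signals after 1% paraformaldehyde fixation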
CHT PAM: allosteric activators of human choline transporter CHT; AID 488977; CHT-expressing cells, membrane potential dye, choline EC20; hits give high values; LV-AA mutant CHT in HEK293 cells; Q9GZV3; 0.49% of 310,000 active; B-score at 10 µM;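 active means initial fluorescence not abnormally high and integrated response B-score, plate-corrected, over 3 SD above library mean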
DSG3 Ab inh: human desmoglein-3 autoantibody binding inhibition; P32926; DSG3-coupled beads, scFv-anti-DSG3-GFP binding, flow cytometry; hits give low values; binding (percent of control), % at 10 µM; 0.48% of 310,000 active; AID 588358;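 active means binding more than 3 SD below its plate's average and above zero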;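 further: hits lower antibody fragment binding to DSG3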
pCIP destab: lowers stability of the mouse p/CIP coactivator protein; Q05BA5; F442A p/CIP-EGFP cells, EGFP fluorescence, 16 h; decrease of EGFP signal, % at 10 µM; 0.01% of 290,000 active; AID 1984;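 active means EGFP signal decrease of at least 30% at 10 µM or well 3 SD below plate mean, unless failing retest; inactive means the rest, including hits failing retest or dose response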
Target sequence (Q05BA5 1-1403): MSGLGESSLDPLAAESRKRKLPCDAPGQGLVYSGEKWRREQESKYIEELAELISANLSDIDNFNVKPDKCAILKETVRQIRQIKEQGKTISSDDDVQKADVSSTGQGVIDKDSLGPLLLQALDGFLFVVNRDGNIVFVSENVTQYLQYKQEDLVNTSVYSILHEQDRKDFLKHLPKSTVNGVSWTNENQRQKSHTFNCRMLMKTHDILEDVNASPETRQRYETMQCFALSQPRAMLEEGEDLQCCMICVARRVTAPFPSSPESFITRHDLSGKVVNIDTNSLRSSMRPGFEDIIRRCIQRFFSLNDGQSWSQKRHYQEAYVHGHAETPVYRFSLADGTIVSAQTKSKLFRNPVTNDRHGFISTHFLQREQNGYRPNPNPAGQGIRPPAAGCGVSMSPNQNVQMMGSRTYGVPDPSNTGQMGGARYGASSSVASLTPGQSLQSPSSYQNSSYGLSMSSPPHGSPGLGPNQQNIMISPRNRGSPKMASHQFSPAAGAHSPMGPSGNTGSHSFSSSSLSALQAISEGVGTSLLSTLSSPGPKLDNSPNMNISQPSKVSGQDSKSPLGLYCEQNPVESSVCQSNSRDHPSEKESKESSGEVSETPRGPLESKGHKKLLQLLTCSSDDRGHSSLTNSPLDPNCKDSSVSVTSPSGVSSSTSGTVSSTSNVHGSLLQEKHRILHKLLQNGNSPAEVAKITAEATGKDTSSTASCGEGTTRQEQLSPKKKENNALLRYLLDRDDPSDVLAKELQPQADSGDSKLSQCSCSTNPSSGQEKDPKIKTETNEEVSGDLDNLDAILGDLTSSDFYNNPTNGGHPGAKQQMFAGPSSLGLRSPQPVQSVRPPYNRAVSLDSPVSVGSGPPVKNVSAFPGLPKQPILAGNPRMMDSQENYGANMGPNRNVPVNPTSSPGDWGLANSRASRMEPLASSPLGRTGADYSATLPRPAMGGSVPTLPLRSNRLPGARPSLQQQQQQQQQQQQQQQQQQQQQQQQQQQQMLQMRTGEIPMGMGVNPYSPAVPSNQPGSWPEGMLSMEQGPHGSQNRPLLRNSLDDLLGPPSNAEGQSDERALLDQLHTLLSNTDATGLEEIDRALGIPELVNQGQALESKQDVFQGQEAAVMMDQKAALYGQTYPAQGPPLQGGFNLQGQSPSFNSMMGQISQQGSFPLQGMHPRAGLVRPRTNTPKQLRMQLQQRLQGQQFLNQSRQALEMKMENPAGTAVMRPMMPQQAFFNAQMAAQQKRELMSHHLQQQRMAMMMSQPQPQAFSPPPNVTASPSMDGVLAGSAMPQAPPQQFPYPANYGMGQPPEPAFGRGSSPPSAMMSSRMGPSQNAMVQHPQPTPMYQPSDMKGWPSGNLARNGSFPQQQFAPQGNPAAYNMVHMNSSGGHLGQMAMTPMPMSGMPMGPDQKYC
GPR7 antag: human neuropeptides B/W receptor 1 antagonism; P48145; GPR7-expressing cells, fluorescence antagonist assay; inhibition, % at 4.4 µM; 1.1% of 290,000 active; AID 1861; in the data active means inhibition above about 16%, passing the limit was not always enough;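 further: cells stimulated with the agonist NPW; 0% = agonist with vehicle and 100% = vehicle without agonist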
GPR7 antag conf: confirmation of human GPR7 antagonists; AID 1952; inhibition, % at 4.4 µM; shares compounds with GPR7 antag; 52% of 2,400 active; GPR7-expressing cells, calcium fluorescence antagonist mode; in the data active means inhibition above about 24%;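 further: stimulated with the GPR7 agonist NPW; 0% = agonist plus vehicle and 100% = vehicle alone without agonist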
MCHR1 antagonist: counter-screen for GPR7 antagonists: antagonists of human MCHR1. shares compounds with GPR7 antag. MCHR1-expressing cells, fluorescence antagonist assay. inhibition, % at 4.4 µM. 62% of 2,400 active. AID 2148; in the data active means inhibition above about 22%;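 further: 0% = vehicle with agonist and 100% = vehicle without agonist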
Starred values were filed as active, the others as inactive; i = inactive; ? = inconclusive; · = no result shown. Shown are actives, neighbours in structure and some others; about 2.3% of the full set was active somewhere.

SMILES | CHT inh | T cell modulator | CHT PAM | DSG3 Ab inh | pCIP destab | GPR7 antag | GPR7 antag conf | MCHR1 antagonist
C[C@@H](C(=O)NCCc1ccccc1)N1C(=O)N2CCc3c([nH]c4ccccc34)[C@@]2(C)C1=O | i | 274 | i | 102 | 6 | 24* | 16 | 27*
Cn1c(=O)c2c(nc(Br)n2Cc2ccccc2Cl)n(C)c1=O | i | 145 | i | 108 | 3 | 19* | · | ·
O=C(NCc1ccc(Cl)cc1)c1ccc(CNc2c(N3CCOCC3)c(=O)c2=O)cc1 | i | 154 | i | 93 | -15 | -13 | · | ·
CCn1c(SCC(=O)NCc2ccccc2)nc2ccccc2c1=O | i | 272 | i | 95 | -16 | 0 | · | ·
COc1cc(OC)cc(C(=O)N[C@H](C(=O)OCC(=O)Nc2ccc(F)c(F)c2)C(C)C)c1 | i | 263 | i | 90 | -6 | 21* | 34* | 48*
Cc1ccc(C)c(NC(=O)COC(=O)c2cccc(S(=O)(=O)N3CCCC3)c2)c1 | · | · | · | 104 | · | · | · | ·
CCOC(=O)C1(CCc2ccccc2)CCN(Cc2ccn[nH]2)CC1 | i | 162 | i | 97 | 4 | 2 | · | ·
CC1c2[nH]c3ccccc3c2CCN1S(C)(=O)=O (centres undefined) | i | 90 | i | 93 | -8 | 26* | 4 | 6
CC1(C)C(=O)Nc2ccccc2N1C(=O)COC(=O)c1ccc(NC(N)=O)cc1 | · | · | · | 101 | · | · | · | ·
COc1ccc(S(=O)(=O)N2CCN(CC(=O)Nc3cccc(OC)c3)CC2)cc1 | i | 412 | i | ? | -5 | 35* | 25* | 16
COc1ccc(C(=O)NCc2ccc3c(c2)cc(C)n3C)cc1OC | i | 536 | i | 109 | -6 | -5 | · | ·
O=C(CCCOC(=O)c1ccc(O)cc1O)c1ccccc1 | · | 99 | · | 108 | · | · | · | ·
Cc1cccc2cc(C#N)c(NCCNC(=O)c3ccccc3)nc12 | · | · | · | 101 | · | · | · | ·
COc1ccc(-c2cnc(SCC(=O)Nc3ccc4c(c3)OCO4)n2Cc2ccco2)cc1 | · | · | · | · | 1 | 22* | 42* | 68*
COc1ccc(-n2c(=O)[nH]c3cc(C(=O)NCCc4ccc(Cl)cc4)ccc3c2=O)cc1OC | i | 342 | i | 100 | -7 | 36* | 36* | 60*
COc1ccccc1C(=O)Nc1ccc(C(=O)O)cc1 | i | 345 | i | 103 | -3 | 0 | · | ·
Cc1ccc(S(=O)(=O)N2CCOCC2)cc1NC(=O)COC(=O)Cc1ccsc1 | i | 209 | i | 111 | -14 | 1 | · | ·
COc1ccc(OC)c(N(CC(=O)N2CCC(C)CC2)S(=O)(=O)c2ccc(OC)c(OC)c2)c1 | i | 114 | i | 107 | -2 | -10 | · | ·
CC(=O)c1cc(-c2ccccc2)n(CCC(=O)NC2CCC(C)CC2)c1C (centres undefined) | i | 217 | i | 102 | -4 | 23* | 5 | -5
COC(=O)c1ccc(-n2nnnc2SCc2ccccc2OC)cc1 | i | 280 | i | 107 | -5 | 38* | 37* | 61*
Clc1cccc(Cl)c1CON/C=N/c1ncnc2sccc12 | i | 241 | i | 98 | -10 | -6 | · | ·
Cn1cc(CN2CCC(C(=O)N3CCCCC3)CC2)c(-c2ccccc2F)n1 | i | i | i | 32* | 2 | -3 | · | ·
COC(=O)C1=C(C(=O)OC)C2C=CC1C1C(OC(C)=O)C(OC(C)=O)C21 (centres undefined) | · | · | · | 105 | · | · | · | ·
CC1CCCC(NC(=O)CCN2C(=O)COc3ccccc32)C1C (centres undefined) | · | · | · | 101 | · | · | · | ·
CC1CCCC(C)N1C(=O)c1ccc(S(=O)(=O)NCc2ccco2)cc1 (centres undefined) | i | 340 | i | 108 | -8 | 31* | 4 | 23*
C[C@@H](C(=O)NCCc1ccccc1F)N1C(=O)N2CCc3c([nH]c4ccccc34)[C@@]2(C)C1=O | i | 410 | i | 115 | 2 | 25* | 18 | 34*
O=C1Nc2cc(C(=O)NCCCN3CCOCC3)ccc2S/C1=C/c1ccccc1F | i | 463 | i | 111 | -1 | 40* | 33* | 28*
